According to ChEMBL document CHEMBL4613315, “Design of First-in-Class Dual EZH2/HDAC Inhibitor: Biochemical Activity and Biological Evaluation in Cancer Cells” (ACS Med Chem Lett, 2020):

Experiments:
[1] = biological target: Histone-lysine N-methyltransferase EZH2 (Homo sapiens, UniProt Q15910); experiment: Inhibition of EZH2 in human RH4 cells assessed as H3K27me3 level at 50 uM incubated for 96 hrs by Western blot analysis; format: cell-based
[2] = Cytotoxicity against human RH4 cells assessed as reduction in cell viability at 50 uM in presence of vorinostat incubated for 72 hrs by CellTiter-Glo Luminescent cell viability assay relative to control; format: functional; conditions: Rh4, 72 h
In short: (§1)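 Viability after 72 h of single-agent or combined treatment with the HDAC inhibitor (0.05–0.25 μM) and the EZH2 inhibitor. EZH2 inhibitor range: U937 5–25 μM; RH4 10–50 μM. Synergy was assessed by combination index and isobologram analysis.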

[3] = Cytotoxicity against human RH4 cells assessed as combinational index measured at fraction affected value of 0.45 in presence of vorinostat at 20 uM incubated for 72 hrs by CellTiter-Glo Luminescent cell viability assay; format: functional; in short: as §1
[4] = biological target: T1, Protein deacetylase HDAC6 (Homo sapiens) (UniProt Q9UBN7); experiment: Inhibition of HDAC6 in human RH4 cells assessed as acetylated alpha-tubulin level at 50 uM in presence of vorinostat incubated for 72 hrs by Western blot analysis (reference value: 1); format: cell-based
T1 sequence (whole entry): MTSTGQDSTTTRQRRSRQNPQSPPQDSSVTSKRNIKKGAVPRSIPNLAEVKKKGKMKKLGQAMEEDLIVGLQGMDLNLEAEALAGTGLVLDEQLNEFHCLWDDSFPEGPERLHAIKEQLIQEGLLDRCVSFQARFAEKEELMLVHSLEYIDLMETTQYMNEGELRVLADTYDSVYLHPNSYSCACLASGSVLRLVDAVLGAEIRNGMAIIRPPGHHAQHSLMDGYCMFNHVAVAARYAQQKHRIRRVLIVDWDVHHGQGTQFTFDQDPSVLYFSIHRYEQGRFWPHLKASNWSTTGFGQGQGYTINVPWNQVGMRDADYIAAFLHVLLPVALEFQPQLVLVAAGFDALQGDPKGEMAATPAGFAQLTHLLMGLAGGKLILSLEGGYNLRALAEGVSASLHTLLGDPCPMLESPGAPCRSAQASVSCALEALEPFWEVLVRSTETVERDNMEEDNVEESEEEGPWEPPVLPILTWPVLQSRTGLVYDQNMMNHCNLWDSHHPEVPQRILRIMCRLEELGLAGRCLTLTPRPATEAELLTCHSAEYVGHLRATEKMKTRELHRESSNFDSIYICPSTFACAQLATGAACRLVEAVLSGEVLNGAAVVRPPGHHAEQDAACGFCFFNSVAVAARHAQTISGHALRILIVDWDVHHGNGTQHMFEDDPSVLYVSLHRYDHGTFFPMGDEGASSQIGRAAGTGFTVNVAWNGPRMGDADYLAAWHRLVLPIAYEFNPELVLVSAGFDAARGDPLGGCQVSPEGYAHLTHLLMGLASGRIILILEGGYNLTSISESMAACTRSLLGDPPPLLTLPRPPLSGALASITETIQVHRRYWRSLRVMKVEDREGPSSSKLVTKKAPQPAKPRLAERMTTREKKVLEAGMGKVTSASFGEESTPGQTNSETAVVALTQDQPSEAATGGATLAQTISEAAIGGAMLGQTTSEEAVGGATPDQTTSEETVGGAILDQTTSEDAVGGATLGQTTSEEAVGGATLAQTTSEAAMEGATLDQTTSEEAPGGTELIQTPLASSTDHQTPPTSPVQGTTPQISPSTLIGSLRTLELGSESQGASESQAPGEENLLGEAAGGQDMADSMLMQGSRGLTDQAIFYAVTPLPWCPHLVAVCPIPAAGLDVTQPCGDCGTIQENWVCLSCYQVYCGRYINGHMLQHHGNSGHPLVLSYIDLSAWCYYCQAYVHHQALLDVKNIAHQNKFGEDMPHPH
In short: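 RH4 cells co-treated with EZH2 inhibitor at 50 μM plus HDAC inhibitor at 0.15 μM; Western blot after 72 or 96 h for H3K27me3 or acetyl-tubulin, vinculin loading control; densitometry normalized to loading control then DMSO vehicle.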

[5] = biological target: T1, Protein deacetylase HDAC6 (Homo sapiens); experiment: Inhibition of HDAC6 in human RH4 cells assessed as acetylated alpha-tubulin level at 50 uM incubated for 96 hrs by Western blot analysis; format: cell-based
[6] = Cytotoxicity against human RH4 cells assessed as reduction in cell viability at 50 uM incubated for 72 hrs by CellTiter-Glo Luminescent cell viability assay relative to control; format: functional; conditions: Rh4, 72 h
Histone deacetylase 3 = Histone deacetylase 3 (Homo sapiens, UniProt O15379); experiment: Inhibition of human recombinant HDAC3 using AMC-K(Ac)GL as substrate by fluorescence based assay
Histone deacetylase 3, sequence (O15379 whole entry): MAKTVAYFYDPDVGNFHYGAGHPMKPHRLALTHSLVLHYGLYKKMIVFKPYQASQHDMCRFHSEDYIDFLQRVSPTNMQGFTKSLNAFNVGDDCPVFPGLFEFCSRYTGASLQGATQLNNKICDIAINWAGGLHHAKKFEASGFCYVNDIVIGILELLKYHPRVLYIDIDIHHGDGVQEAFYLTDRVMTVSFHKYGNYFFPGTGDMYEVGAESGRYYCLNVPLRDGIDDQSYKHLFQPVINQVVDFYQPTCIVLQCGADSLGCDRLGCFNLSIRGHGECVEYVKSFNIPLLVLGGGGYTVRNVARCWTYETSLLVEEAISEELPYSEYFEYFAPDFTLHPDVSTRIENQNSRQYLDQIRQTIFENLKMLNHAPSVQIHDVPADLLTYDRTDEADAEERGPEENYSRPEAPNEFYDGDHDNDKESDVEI

U-937 [7] = experiment: Induction of apoptosis in human U937 cells assessed as necrotic cells at 25 uM incubated for 72 hrs by annexin V-FITC staining based flow cytometry (reference value: 0.5 %); format: functional
U-937 [8] = experiment: Induction of apoptosis in human U937 cells assessed as necrotic cells at 10 uM incubated for 72 hrs by annexin V-FITC staining based flow cytometry (reference value: 0.5 %); format: functional
[9] = Cell cycle arrest in human RH4 cells assessed as G0/G1 accumulation at 28 uM incubated for 72 hrs by propidium iodide staining based flow cytometry (reference value: 46.2 %); format: functional
[10] = Induction of apoptosis in human RH4 cells assessed as viable cells at 14 uM incubated for 72 hrs by annexin V-FITC staining based flow cytometry (reference value: 86.6 %); format: functional; conditions: Rh4, 72 h, read-out: Activity
U-937 [11] = experiment: Cytotoxicity against human U937 cells assessed as reduction in cell viability incubated for 72 hrs by CellTiter-Glo Luminescent cell viability assay; format: functional, cell-based; conditions: U-937, 72 h
U-937 [12] = experiment: Induction of apoptosis in human U937 cells assessed as viable cells at 25 uM incubated for 72 hrs by annexin V-FITC staining based flow cytometry (reference value: 95.4 %); format: functional; conditions: U-937, 72 h, read-out: Activity
Histone deacetylase 8 = biological target: T2, Histone deacetylase 8 (Homo sapiens, UniProt Q9BY41); experiment: Inhibition of human recombinant HDAC8 using AMC-K(Ac)GL as substrate by fluorescence based assay
T2 sequence (Q9BY41 whole entry): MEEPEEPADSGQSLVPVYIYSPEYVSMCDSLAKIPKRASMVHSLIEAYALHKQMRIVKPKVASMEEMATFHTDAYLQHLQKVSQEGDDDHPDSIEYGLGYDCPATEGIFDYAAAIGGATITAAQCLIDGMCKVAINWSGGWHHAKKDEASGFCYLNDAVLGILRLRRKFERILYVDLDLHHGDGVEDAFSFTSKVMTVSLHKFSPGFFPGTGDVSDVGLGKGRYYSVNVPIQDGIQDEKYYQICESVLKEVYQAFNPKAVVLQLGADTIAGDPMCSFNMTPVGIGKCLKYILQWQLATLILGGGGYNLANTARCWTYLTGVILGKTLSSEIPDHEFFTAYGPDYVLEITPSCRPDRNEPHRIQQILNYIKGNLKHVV

[13] = Cytotoxicity against human RH4 cells assessed as reduction in cell viability at 35 uM incubated for 96 hrs by CellTiter-Glo Luminescent cell viability assay relative to control; format: functional; conditions: Rh4, 96 h
In short: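 Viability of U937 (5–25 μM) and RH4 (5–35 μM) cells after 48, 72 and 96 h of treatment at increasing concentrations.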

Histone-lysine N-methyltransferase EZH2, sequence (Q15910 whole entry, looked up): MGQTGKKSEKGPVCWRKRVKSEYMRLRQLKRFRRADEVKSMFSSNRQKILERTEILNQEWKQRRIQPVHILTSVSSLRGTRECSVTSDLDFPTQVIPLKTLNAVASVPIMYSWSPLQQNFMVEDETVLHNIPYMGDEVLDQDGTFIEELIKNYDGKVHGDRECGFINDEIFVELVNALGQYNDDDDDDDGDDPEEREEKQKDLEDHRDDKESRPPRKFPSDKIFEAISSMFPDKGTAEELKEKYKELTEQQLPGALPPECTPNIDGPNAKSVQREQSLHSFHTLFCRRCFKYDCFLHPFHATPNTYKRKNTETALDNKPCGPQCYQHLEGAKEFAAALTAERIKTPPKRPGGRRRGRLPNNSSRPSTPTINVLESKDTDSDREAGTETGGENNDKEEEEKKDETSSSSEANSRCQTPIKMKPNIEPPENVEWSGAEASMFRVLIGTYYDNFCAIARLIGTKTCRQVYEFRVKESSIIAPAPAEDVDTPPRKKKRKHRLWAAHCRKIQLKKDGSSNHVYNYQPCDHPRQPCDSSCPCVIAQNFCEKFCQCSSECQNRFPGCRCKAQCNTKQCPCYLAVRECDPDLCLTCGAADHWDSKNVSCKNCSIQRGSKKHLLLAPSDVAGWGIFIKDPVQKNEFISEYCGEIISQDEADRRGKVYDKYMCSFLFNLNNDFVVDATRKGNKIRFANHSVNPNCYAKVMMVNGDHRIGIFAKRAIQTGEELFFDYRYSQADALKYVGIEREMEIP

fold change (FC) [1]	fold change (FC) [4]	fold change (FC) [5]	IC50 (Histone deacetylase 3) [nM]	IC50 (Histone deacetylase 8) [nM]	Compound	inhibition at 50 µM [2] [%]	CI [3]	inhibition at 50 µM [6] [%]	Activity (U-937 [7]) [%]	Activity (U-937 [8]) [%]	Activity [9] [%]	viability at 14 µM [10] [%]	IC50 (U-937 [11]) [nM]	viability at 25 µM (U-937 [12]) [%]	inhibition at 35 µM [13] [%]
0.3	2.4	1.4			Cc1cc(C)c(CNC(=O)c2cc(C)n(-c3ccccc3)c2C)c(=O)[nH]1	> 60	0.49	> 30							
			450	110	Cc1cc(C)c(CNC(=O)c2cc(C)n(-c3cccc(NC(=O)CCCCCCC(=O)NO)c3)c2C)c(=O)[nH]1				0.3	0.1	44.9	82.5	9000	75	90
